pEC50, pIC50: −log10 of the molar value.
Legend:
[1] = Cytotoxicity against HEL cells infected with Cytomegalovirus assessed as alteration in cell morphology by microscopic method; type: cell-based; conditions: human, HEL cells infected with Cytomegalovirus
How it was run: (§1)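 In the HEL cultures used for the antiviral assays, cell morphology was examined microscopically across varying compound concentrations. MCC is the minimum concentration causing a microscopically detectable alteration of cell morphology.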

Human alphaherpesvirus 3 [2] = assay: Antiviral activity against thymidine kinase expressing Varicella-Zoster virus OKA infected in HEL cells assessed as reduction in virus plaque formation; type: functional, cell-based, strain Oka vaccine; conditions: Human alphaherpesvirus 3, strain Oka vaccine, HEL
How it was run: (§2)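 Confluent HEL fibroblast cultures were infected with VZV at an input of 100 PFU and incubated with varying compound concentrations. Plaques were counted once plaque formation was complete in untreated infected controls.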

Human alphaherpesvirus 3 [3] = assay: Antiviral activity against thymidine kinase deficient Varicella-Zoster virus 07-1 infected in HEL cells assessed as reduction in virus plaque formation; type: functional, cell-based; conditions: Human alphaherpesvirus 3, 07-1, HEL; how it was run: as §2
[4] = Cytotoxicity against HEL cells infected with Varicella-Zoster virus assessed as alteration in cell morphology by microscopic method; type: cell-based; conditions: human, HEL cells infected with Varicella-Zoster virus; how it was run: as §1
Cytomegalovirus [5] = assay: Antiviral activity against Cytomegalovirus AD169 infected in HEL cells assessed as reduction in virus plaque formation; type: functional, cell-based; conditions: Human betaherpesvirus 5, AD169, HEL
How it was run: (§3)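 Confluent HEL fibroblast cultures infected with 100 PFU of HCMV and kept with varying compound concentrations. Plaques scored once plaque formation was complete in untreated infected controls.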

Cytomegalovirus [6] = assay: Antiviral activity against Cytomegalovirus Davis infected in HEL cells assessed as reduction in virus plaque formation; type: functional, cell-based; conditions: Human betaherpesvirus 5, Davis, HEL; how it was run: as §3
L1210 = assay: Anti-proliferative activity against mouse L1210 cells measured after 48 hrs by coulter counter method; type: ADME, cell-based; conditions: Mus musculus, L1210, 48 h
How it was run: (§4)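 Cells at 300,000–500,000 cells/mL, combined 1:1 by volume with compound dilutions, incubated at 37 °C: L1210 for two days, CEM for three days, HeLa for four days. Cells counted by Coulter counter.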

CCRF-CEM = assay: Anti-proliferative activity against human CEM cells measured after 72 hrs by coulter counter method; type: ADME, cell-based; conditions: Homo sapiens, CCRF-CEM, 72 h; how it was run: as §4
HeLa = assay: Anti-proliferative activity against human HeLa cells measured after 4 days by coulter counter method; type: ADME, cell-based; conditions: Homo sapiens, HeLa, 96 h; how it was run: as §4
HMEC-1 = assay: Anti-proliferative activity against HMEC1 cells by coulter counter method; type: ADME, cell-based, Homo sapiens; conditions: Homo sapiens, HMEC-1
How it was run: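 HMEC-1 cells at 300,000–500,000 cells/mL, mixed 1:1 by volume with serial dilutions of test compound, incubated at 37 °C. Cell number counted by Coulter counter.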

HEL = assay: Cytotoxicity against HEL cells infected with Varicella-Zoster virus assessed as growth inhibition; type: cell-based; conditions: human, hel

Row | SMILES | MCC [1] [µM] | pEC50 (Human alphaherpesvirus 3 [2]) | pEC50 (Human alphaherpesvirus 3 [3]) | MCC [4] [µM] | pEC50 (Cytomegalovirus [5]) | pEC50 (Cytomegalovirus [6]) | pIC50 (L1210) | pIC50 (CCRF-CEM) | pIC50 (HeLa) | pIC50 (HMEC-1) | CC50 (HEL) [µM]
1 | CCOP(=O)(OCC)[C@@H]1C[C@@H](Cn2c(=O)n(Cc3cccc(F)c3)c(=O)c3ccccc32)ON1C (relative stereo) | > 100 | 4.25 | < 4.00 | > 100 | 4.12 | 4.20 | 3.88 | 4.00 | 4.06 | 3.82 | –
2 | CCOP(=O)(OCC)[C@H]1C[C@@H](Cn2c(=O)n(Cc3ccccc3F)c(=O)c3ccccc32)ON1C (relative stereo) | 100 | 4.23 | < 4.00 | > 100 | < 4.00 | 4.00 | 3.69 | 3.74 | 3.89 | ≤ 3.60 | –
3 | CCOP(=O)(OCC)[C@@H]1C[C@@H](Cn2c(=O)n(Cc3ccccc3)c(=O)c3ccccc32)ON1C (relative stereo) | 100 | < 4.70 | < 4.70 | 100 | < 4.00 | < 4.00 | 3.85 | 3.91 | 3.92 | 3.63 | –
4 | CCOP(=O)(OCC)C1CC(Cn2c(=O)n(C(=O)c3ccccc3F)c(=O)c3ccccc32)ON1C (mixture of isomers) | 100 | 4.54 | 4.59 | > 100 | < 4.00 | 4.20 | < 3.60 | – | < 3.60 | < 3.60 | –
5 | CCOP(=O)(OCC)[C@H]1C[C@@H](Cn2c(=O)n(C(=O)c3ccccc3)c(=O)c3ccccc32)ON1Cc1ccccc1 (relative stereo) | 100 | 5.07 | 4.97 | 100 | < 4.70 | < 4.70 | 3.81 | – | – | < 3.60 | 16.3
6 | O=c1[nH]cc(F)c(=O)[nH]1 [FLUOROURACIL] | – | – | – | – | – | – | 6.48 | – | – | – | –
7 | CCOP(=O)(OCC)[C@@H]1C[C@@H](Cn2c(=O)n(Cc3ccc(F)cc3)c(=O)c3ccccc32)ON1C (relative stereo) | 100 | 4.17 | < 4.70 | 10 | < 4.00 | 4.00 | 3.90 | 4.03 | 4.09 | 3.80 | –
8 | CCOP(=O)(OCC)C1CC(Cn2c(=O)n(C(=O)c3ccc(F)cc3)c(=O)c3ccccc32)ON1Cc1ccccc1 (mixture of isomers) | 20 | 5.13 | 5.12 | 100 | < 4.70 | < 4.70 | 3.98 | 3.88 | < 3.60 | – | 12.3
9 | CCOP(=O)(OCC)C1CC(Cn2c(=O)n(C(=O)c3cccc(F)c3)c(=O)c3ccccc32)ON1C (mixture of isomers) | 100 | 5.11 | 4.67 | > 100 | < 4.00 | < 4.00 | < 3.60 | – | < 3.60 | – | 30
10 | CCOP(=O)(OCC)[C@@H]1C[C@@H](Cn2c(=O)n(Cc3ccccc3F)c(=O)c3ccccc32)ON1C (relative stereo) | 20 | < 4.70 | < 4.70 | 100 | < 4.00 | 4.00 | 3.71 | 4.00 | 4.13 | 3.72 | –
11 | CCOP(=O)(OCC)[C@@H]1C[C@@H](Cn2c(=O)n(C(=O)c3ccccc3F)c(=O)c3ccccc32)ON1C (relative stereo) | 100 | 4.44 | 4.47 | > 100 | < 4.70 | 4.17 | – | < 3.60 | – | – | –
12 | CCOP(=O)(OCC)C1CC(Cn2c(=O)n(C(=O)c3cccc(F)c3)c(=O)c3ccccc32)ON1Cc1ccccc1 (mixture of isomers) | 100 | 5.22 | 5.07 | 100 | < 4.70 | < 4.70 | 3.73 | 3.78 | – | < 3.60 | 19.3
13 | CCOP(=O)(OCC)C1CC(Cn2c(=O)n(Cc3ccc(F)cc3)c(=O)c3ccccc32)ON1C (mixture of isomers) | 100 | 4.45 | 4.60 | 100 | < 4.70 | < 4.70 | ≤ 3.60 | 3.76 | 3.80 | ≤ 3.60 | –
14 | CCOP(=O)(OCC)[C@@H]1C[C@@H](Cn2c(=O)n(C(=O)c3cccc(F)c3)c(=O)c3ccccc32)ON1C (relative stereo) | 100 | 4.78 | 4.82 | > 100 | < 4.70 | < 4.70 | 3.64 | < 3.60 | – | < 3.60 | 16.5
15 | CCOP(=O)(OCC)[C@@H]1C[C@@H](Cn2c(=O)n(C(=O)c3ccc(F)cc3)c(=O)c3ccccc32)ON1Cc1ccccc1 (relative stereo) | 20 | 5.12 | 5.08 | 100 | < 4.70 | < 4.70 | 3.91 | 3.77 | – | ≤ 3.60 | 12.7
16 | CCOP(=O)(OCC)[C@H]1C[C@@H](Cn2c(=O)n(C(=O)c3ccc(F)cc3)c(=O)c3ccccc32)ON1C (relative stereo) | 100 | 4.58 | 4.61 | > 100 | < 4.70 | < 4.70 | – | < 3.60 | < 3.60 | < 3.60 | –
17 | CCOP(=O)(OCC)C1CC(Cn2c(=O)n(Cc3ccccc3)c(=O)c3ccccc32)ON1C (mixture of isomers) | 100 | < 4.00 | < 4.00 | > 100 | < 4.00 | < 4.00 | 3.84 | 3.98 | 4.02 | 3.65 | –
18 | CCOP(=O)(OCC)[C@@H]1C[C@@H](Cn2c(=O)n(Cc3ccccc3F)c(=O)c3ccccc32)ON1Cc1ccccc1 (relative stereo) | 20 | 5.40 | < 4.70 | 20 | < 4.70 | < 5.40 | 4.17 | 4.01 | 4.10 | 3.84 | –

— ChEMBL document CHEMBL3994569, “Synthesis, anti-varicella-zoster virus and anti-cytomegalovirus activity of quinazoline-2,4-diones containing isoxazolidine and phosphonate substructures” (Eur J Med Chem, 2017)
